Laboratory results reported in ChEMBL document CHEMBL3098030, “Explorations of substituted urea functionality for the discovery of new activators of the heme-regulated inhibitor kinase” (J Med Chem, 2013).
Calls of active or inactive are those of the source. No cut-off for these calls is given here.

Tests used:
[1] = target: Eukaryotic translation initiation factor 2-alpha kinase 1 (Homo sapiens) (UniProt Q9BQI3); assay: Activation of HRI in human CRL-2813-pBISA-DL(ATF-4) reporter cells assessed as reduction of ternary complex at 30 uM by dual-luciferase reporter gene assay relative to control
Sequence of Eukaryotic translation initiation factor 2-alpha kinase 1 (Homo sapiens) (Q9BQI3 whole entry): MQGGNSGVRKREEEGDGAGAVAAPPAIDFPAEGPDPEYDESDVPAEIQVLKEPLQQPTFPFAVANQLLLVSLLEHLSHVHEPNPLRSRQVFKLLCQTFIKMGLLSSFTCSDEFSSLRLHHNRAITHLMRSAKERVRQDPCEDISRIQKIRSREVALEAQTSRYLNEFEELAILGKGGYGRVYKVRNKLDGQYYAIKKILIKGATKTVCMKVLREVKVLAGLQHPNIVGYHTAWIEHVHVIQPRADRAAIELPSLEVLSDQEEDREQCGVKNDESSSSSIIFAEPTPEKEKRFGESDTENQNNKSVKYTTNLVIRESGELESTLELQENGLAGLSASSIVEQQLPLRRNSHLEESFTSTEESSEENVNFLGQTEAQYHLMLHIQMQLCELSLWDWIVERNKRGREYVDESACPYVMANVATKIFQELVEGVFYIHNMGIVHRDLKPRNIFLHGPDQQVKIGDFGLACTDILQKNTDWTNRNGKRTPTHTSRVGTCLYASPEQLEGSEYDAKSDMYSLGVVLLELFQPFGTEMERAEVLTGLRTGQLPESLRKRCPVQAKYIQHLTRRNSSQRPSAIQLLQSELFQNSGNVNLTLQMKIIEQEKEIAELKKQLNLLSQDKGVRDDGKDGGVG
In short: (§1)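 Stably transfected CRL-2813-pBISA-DL(ATF-4) reporter cells treated with compounds in dose-response; firefly and renilla luciferases read by dual glow luciferase kit. Activity = firefly/renilla (F/R) ratio normalized to DMSO-treated wells (set at 1). Triplicate points fitted to logistic sigmoidal model by nonlinear least squares; C3X = concentration giving F/R = 3, Emax = maximal F/R.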

[2] = target: Eukaryotic translation initiation factor 2-alpha kinase 1 (Homo sapiens) (UniProt Q9BQI3); assay: Activation of HRI in human CRL-2813-pBISA-DL(ATF-4) reporter cells assessed as concentration required to obtain F-luciferase expression/R-luciferase expression ratio 3; in short: as §1
[3] = Cytotoxicity against human CRL2813 cells after 5 days by SRB assay; type: functional, cell-based; conditions: CRL2813, 120 h
In short: (§2)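 CRL-2813 melanoma or NIH/3T3 fibroblasts seeded in 96-well plates, exposed 5 days to 0.5–20 μM compound; fixed in cold 10% TCA, bound sulforhodamine B measured. % growth = 100×(T−T0)/(C−T0). IC50 derived; triplicate, three independent experiments.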

[4] = Antiproliferative activity against human CRL2813 cells after 3 days by SRB assay in presence of non-targeting siRNA; type: functional, cell-based; conditions: CRL2813, 72 h
In short: (§3)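 CRL-2813 cells transiently transfected (Lipofectamine 2000) with HRI-targeting or non-targeting siRNA, then treated with compound dose range; proliferation by SRB after 3 days. IC50 calculated per siRNA condition; ratio is HRI-siRNA over non-targeting IC50. Triplicate, three independent experiments; mean±S.E.M.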

[5] = Selectivity ratio of IC50 for mouse NIH/3T3 cells to IC50 for human CRL2813 cells; type: ADME, cell-based; conditions: NIH/3T3 cells and CRL2813 cells, read-out: Ratio IC50
[6] = Antiproliferative activity against human CRL2813 cells after 3 days by SRB assay in presence of HRI-targeting siRNA; type: functional, cell-based; conditions: CRL2813, 72 h; in short: as §3
NIH3T3 = assay: Cytotoxicity against mouse NIH/3T3 cells after 5 days by SRB assay; type: cell-based; conditions: NIH3T3, 120 h; in short: as §2
[7] = target: Eukaryotic translation initiation factor 2-alpha kinase 1 (Homo sapiens) (UniProt Q9BQI3); assay: Activation of HRI in human CRL2813 cells assessed as eIF2alpha phosphorylation after 6 hrs by Western blotting analysis; type: cell-based
In short: (§4)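 CRL-2813 melanoma cells grown in serum-containing medium without antibiotics to 70% confluence, treated 6 h (10 μM for CHOP/cyclin D1), lysed in M-PER on ice 30 min, protein by BCA. Equal protein on SDS-PAGE, probed with anti-pS51-eIF2α rabbit mAb, anti-total eIF2α mouse mAb, anti-CHOP, anti-cyclin D1, anti-actin. Three independent experiments.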

[8] = target: Eukaryotic translation initiation factor 2-alpha kinase 1 (Homo sapiens) (UniProt Q9BQI3); assay: Activation of HRI in human CRL2813 cells assessed as increase in CHOP protein expression at 10 uM after 6 hrs by Western blotting analysis; type: cell-based; in short: as §4
[9] = target: Eukaryotic translation initiation factor 2-alpha kinase 1 (Homo sapiens) (UniProt Q9BQI3); assay: Activation of HRI in human CRL2813 cells assessed as increase in CHOP mRNA expression at 7.5 to 15 uM after 6 hrs by RT-PCR analysis; type: cell-based
In short: (§5)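 CRL-2813 cells incubated with 7.5 or 15 μM compound for 6 h; CHOP and cyclin D1 mRNA measured by real-time PCR. Each run in triplicate, mean of three independent experiments ±S.E.M.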

[10] = target: Eukaryotic translation initiation factor 2-alpha kinase 1 (Homo sapiens) (UniProt Q9BQI3); assay: Activation of HRI in human CRL2813 cells assessed as reduction in cyclin D1 mRNA expression at 7.5 to 15 uM after 6 hrs by RT-PCR analysis; type: cell-based; in short: as §5
[11] = target: Eukaryotic translation initiation factor 2-alpha kinase 1 (Homo sapiens) (UniProt Q9BQI3); assay: Activation of HRI in human CRL2813 cells assessed as reduction in cyclin D1 protein expression at 10 uM after 6 hrs by Western blotting analysis; type: cell-based; in short: as §4
[12] = target: Eukaryotic translation initiation factor 2-alpha kinase 1 (Homo sapiens) (UniProt Q9BQI3); assay: Activation of HRI in human CRL-2813-pBISA-DL(ATF-4) reporter cells assessed as eIF2alpha phosphorylation after 8 to 32 hrs by dual-luciferase reporter gene assay
In short: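 Reporter CRL-2813-pBISA-DL(ATF-4) cells incubated with compounds for 8, 16 or 32 h. Firefly/renilla luciferase ratio measured by dual luciferase assay and normalized to vehicle-treated cells.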

SMILES	Ratio [1]	Activity [2]	IC50 [3]	other results
Cc1cccc(NC(=O)N[C@H]2CC[C@H](Oc3ccc(F)cc3)CC2)c1	4.73	24.1 µM	14.4 µM	–
COC(=O)c1cccc(NC(=O)N[C@H]2CC[C@H](Oc3ccc(F)cc3)CC2)c1	6.83	17.1 µM	9.2 µM	–
O=C(Nc1cccc(C(F)(F)F)c1)NC1CCCCC1	1.87	–	13.2 µM	–
CSc1ccc(NC(=O)N[C@H]2CC[C@H](Oc3ccc(F)cc3)CC2)cc1	1.07	–	> 20 µM	–
O=C(Nc1ccc(C(=O)O)cc1)N[C@H]1CC[C@H](Oc2ccc(F)cc2)CC1	3.49	21.2 µM	11.6 µM	–
Cc1ccc(NC(=O)N[C@H]2CC[C@H](Oc3ccc(F)cc3)CC2)cc1	1.05	–	> 20 µM	–
O=C(Nc1ccccc1F)N[C@H]1CC[C@H](Oc2ccc(F)cc2)CC1	2.1	–	17.5 µM	–
O=C(Nc1cccc(C(=O)O)c1)N[C@H]1CC[C@H](Oc2ccc(F)cc2)CC1	0.88	–	> 20 µM	–
O=C(Nc1ccccc1Br)N[C@H]1CC[C@H](Oc2ccc(F)cc2)CC1	5.23	16.4 µM	7.7 µM	–
O=C(Nc1ccc(I)cc1)N[C@H]1CC[C@H](Oc2ccc(F)cc2)CC1	3.77	6.3 µM	10.2 µM	–
O=C(Nc1ccccc1Cl)N[C@H]1CC[C@H](Oc2ccc(F)cc2)CC1	5.37	18.5 µM	9.1 µM	–
O=C(Nc1cccc([N+](=O)[O-])c1)N[C@H]1CC[C@H](Oc2ccc(F)cc2)CC1	7.47	11.4 µM	6.7 µM	–
CSc1ccccc1NC(=O)N[C@H]1CC[C@H](Oc2ccc(F)cc2)CC1	0.92	–	> 20 µM	–
Cc1ccccc1NC(=O)N[C@H]1CC[C@H](Oc2ccc(F)cc2)CC1	0.98	–	> 20 µM	–
O=C(Nc1ccccc1I)N[C@H]1CC[C@H](Oc2ccc(F)cc2)CC1	3.25	18.5 µM	> 20 µM	–
COC(=O)c1ccc(NC(=O)N[C@H]2CC[C@H](Oc3ccc(F)cc3)CC2)cc1	3.97	12.8 µM	11.6 µM	–
O=C(Nc1ccccc1C(=O)O)N[C@H]1CC[C@@H](Oc2ccc(F)cc2)CC1	1.2	–	> 20 µM	–
COC(=O)c1ccccc1NC(=O)N[C@H]1CC[C@@H](Oc2ccc(F)cc2)CC1	3.79	26.2 µM	14.5 µM	–
O=C(Nc1ccccc1[N+](=O)[O-])N[C@H]1CC[C@H](Oc2ccc(F)cc2)CC1	2.23	–	3.5 µM	–
O=C(Nc1ccc(Br)cc1)N[C@H]1CC[C@H](Oc2ccc(F)cc2)CC1	1.29	–	> 20 µM	–
O=C(Nc1ccccc1)N[C@H]1CC[C@H](Oc2ccc(F)cc2)CC1	1.65	–	20 µM	–
O=C(Nc1ccccc1OC(F)(F)F)N[C@H]1CC[C@H](Oc2ccc(F)cc2)CC1	1.41	–	> 20 µM	–
COc1ccccc1NC(=O)N[C@H]1CC[C@H](Oc2ccc(F)cc2)CC1	1.51	–	> 20 µM	–
COc1cccc(NC(=O)N[C@H]2CC[C@H](Oc3ccc(F)cc3)CC2)c1	3.81	26 µM	14 µM	–
CSc1cccc(NC(=O)N[C@H]2CC[C@H](Oc3ccc(F)cc3)CC2)c1	6.67	12.2 µM	11.1 µM	–
O=C(Nc1ccc(F)cc1)N[C@H]1CC[C@H](Oc2ccc(F)cc2)CC1	0.98	–	20 µM	–
O=C(Nc1ccc(Cl)cc1)N[C@H]1CC[C@H](Oc2ccc(F)cc2)CC1	1.65	–	> 20 µM	–
COc1ccc(NC(=O)N[C@H]2CC[C@H](Oc3ccc(F)cc3)CC2)cc1	0.83	–	> 20 µM	–

Now from value to compound, other results behind:

Ratio [1]	Activity [2]	SMILES	IC50 [3]	other results
26	1.1 µM	O=C(Nc1cccc(C(F)(F)F)c1)N[C@H]1CC[C@H](Oc2cccc(C(F)(F)F)c2)CC1	1.3 µM	IC50 [4]: 1.05 µM; selectivity ratio [5]: 2.5; IC50 [6]: 4.9 µM; IC50 (NIH3T3): 3.3 µM
15.7	1.2 µM	O=C(Nc1cccc(C(F)(F)F)c1)N[C@H]1CC[C@H](Oc2ccccc2C(F)(F)F)CC1	1.4 µM	–
14.4	1.5 µM	O=C(Nc1cccc(C(F)(F)F)c1)N[C@H]1CC[C@H](Oc2ccc(OC(F)(F)F)cc2)CC1	0.69 µM	IC50 [4]: 0.85 µM; selectivity ratio [5]: 4.9; IC50 [6]: 4.9 µM; IC50 (NIH3T3): 3.4 µM
6.73	1.6 µM	O=C(Nc1cccc(C(F)(F)F)c1)N[C@H]1CC[C@H](Oc2ccc(Cl)cc2)CC1	2 µM	–
0.89	–	O=C(Nc1cccc(C(F)(F)F)c1)N[C@H]1CC[C@H](O)CC1	> 20 µM	–
9.52	5.7 µM	O=C(Nc1cccc(Br)c1)N[C@H]1CC[C@H](Oc2ccc(F)cc2)CC1	6.2 µM	–
7.63	5.6 µM	O=C(Nc1cccc(I)c1)N[C@H]1CC[C@H](Oc2ccc(F)cc2)CC1	5.2 µM	–
8.76	6.4 µM	O=C(Nc1cccc(Cl)c1)N[C@H]1CC[C@H](Oc2ccc(F)cc2)CC1	5.9 µM	–
4.52	2.7 µM	O=C(Nc1cccc(C(F)(F)F)c1)N[C@H]1CCC[C@H](Oc2ccc(C(F)(F)F)cc2)C1 (relative stereo)	3.8 µM	–
1.56	–	O=C(Nc1ccccc1C(F)(F)F)N[C@H]1CC[C@H](Oc2ccc(F)cc2)CC1	> 20 µM	Activity [7]: Active; Activity [8]: Active; Activity [9]: Active; Activity [10]: Active; Activity [11]: Active
9.58	4.4 µM	O=C(Nc1cccc(C(F)(F)F)c1)N[C@H]1CC[C@H](OCc2ccc(F)cc2)CC1	2.65 µM	Activity [12]: Active
6.54	13.5 µM	O=C(Nc1cccc(F)c1)N[C@H]1CC[C@H](Oc2ccc(F)cc2)CC1	8.3 µM	Activity [7]: Active; Activity [8]: Active; Activity [9]: Active; Activity [10]: Active; Activity [11]: Active
25.1	0.3 µM	O=C(Nc1cccc(C(F)(F)F)c1)N[C@H]1CC[C@H](Oc2ccc(C(F)(F)F)cc2)CC1	0.46 µM	IC50 [4]: 0.66 µM; selectivity ratio [5]: 7.4; IC50 [6]: 5 µM; IC50 (NIH3T3): 3.4 µM
5.89	1.7 µM	O=C(Nc1cccc(C(F)(F)F)c1)N[C@H]1CCCC[C@@H]1Oc1ccc(C(F)(F)F)cc1 (relative stereo)	3.1 µM	Activity [12]: Active
